# Experimental data taken from paper PMC11905928 (Cell reports. Physical science, 2024).
# Counter-ions that a name gives are not always drawn. Like-named read-outs stand apart in the source and are kept apart here.
# How the values were obtained:
# [1] = molecular target: Aβ19–20 (FF) dimerization (Homo sapiens, UniProt P05067); test: biochemical; conditions: for IC50: Hill equation, FJ, 200 mM KCl
# Aβ1–42 aggregation = Aβ1–42 aggregation (Homo sapiens, UniProt P05067); test: Thioflavin T; format: biochemical; conditions: for normalized fluorescent intensity with respect to positive control Aβ1–42+ThT: Aβ1–42 preincubated 24 h
# C20 cells = test: MTT cell viability, compound by itself; format: cell-based, human
# Outline: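 MTT assay on human microglial C20 cells, run by dose and also by incubation time at 1 uM of test compound. At least three independent experiments, each with 10 technical replicates; error bars are SDs.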
# [2] = test system: neuroblastoma SH-SY5Y cells; test: MTT cell viability, Aβ1–42 treated neuroblastoma cells; format: cell-based; conditions: 10 μM Aβ1–42, Figure S32
# [3] = test system: human microglia cells (C20 cell line); test: MTT cell viability, protection against Aβ1–42 induced toxicity; format: cell-based; conditions: 48 h; for viability: C20, Aβ1–42 500 nM; for viability at 0.5 µM: Homo sapiens, Microglia
# Solubility = format: physicochemical
# Sequence of Aβ1–42 aggregation (P05067 672-713): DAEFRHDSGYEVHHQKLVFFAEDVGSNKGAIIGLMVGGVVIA
smiles,measurement,setting,value
"O=C(O[C@@H]1Cc2c(O)cc(O)cc2O[C@@H]1c1cc(O)c(O)c(O)c1)c1cc(O)c(O)c(O)c1 [Epigallocatechin gallate (EGCG), epigallocatechin gallate]",IC50,[1]; read-out: IC50 on the FF-dimerization,26.3 µM
"C[C@H](Cc1ccc(O)c(O)c1)[C@@H](C)Cc1ccc(O)c(O)c1 [Nordihydroguaiaretic acid (NDGA), nordihydroguaiaretic acid]",IC50,[1]; IC50 on the FF-dimerization,107 µM
"COc1cccc2c1C(=O)c1c(O)c3c(c(O)c1C2=O)C[C@@](O)(C(C)=O)C[C@@H]3O[C@H]1C[C@H](N)[C@H](O)[C@H](C)O1 [Daunorubicin hydrochloride, reference compound]",IC50,[1]; IC50 on the FF-dimerization,3.5 µM
same,effect on Aβ1–42 aggregation (in words),"Aβ1–42 aggregation; after 24-h incubation, ThT 3.75 μM",inhibitory effects
same,toxicity of the compound by itself (in words),C20 cells; C20 cells,showed a toxicity effect by itself
COc1cc(/C=C/C(=O)CC(=O)/C=C/c2ccc(O)c(OC)c2)ccc1O [curcumin],effect on the FF-dimerization (in words),[1],strong inhibition effect
"CN(C)[C@@H]1C(O)=C(C(N)=O)C(=O)[C@@]2(O)C(O)=C3C(=O)c4c(O)cccc4[C@@](C)(O)[C@H]3C[C@@H]12 [Tetracycline, tetracycline]",IC50,[1]; IC50 on the FF-dimerization,77.6 µM
Cc1c2ccncc2c(C)c2c1[nH]c1ccccc12 [Ellipticine],effect on cells treated with Aβ1–42 (in words),[2],protective effects
same,viability,[3]; compound 0.05 μM,65% ± 3%
same,viability,[3]; compound 0.1 μM,64% ± 4%
same,viability at 0.5 µM,[3],61%
same,solubility,Solubility; aqueous buffer,≤ 200 µM
same,solubility,"Solubility; methanol-water (16:84 v/v), aqueous with cosolvent or surfactant or cyclodextrin",1200 µM
same,effect on the FF-dimerization (in words),[1]; single-molecule screening of NIH library,concentration-dependent promotion effect
same,normalized fluorescent intensity with respect to positive control Aβ1–42+ThT,"Aβ1–42 aggregation; 0.2 μM compound, ThT 3.75 μM",106%
same,normalized fluorescent intensity with respect to positive control Aβ1–42+ThT,"Aβ1–42 aggregation; 0.5 μM compound, ThT 3.75 μM",112%
same,effect on Aβ1–42 aggregation (in words),Aβ1–42 aggregation; concentration >1 μM,inhibition effect
same,effect on Aβ1–42 aggregation (in words),Aβ1–42 aggregation; low-concentration range ≤0.5 μM,stimulator
same,C20 cell viability at high concentrations (in words),"C20 cells; high-concentration range such as 5 μM, Figure S31",significantly influenced
"O=C(/C=C/c1ccc(O)c(O)c1)O[C@H](Cc1ccc(O)c(O)c1)C(=O)O [Rosmarinic acid (RA), rosmarinic acid, reference compound]",viability,[3]; compound 1 μM,66% ± 2%
same,viability,[3]; compound 5 μM,69% ± 2%
same,viability at 0.5 µM,[3],67%
same,IC50,[1]; IC50 on the FF-dimerization,13.1 µM
